In ChEMBL document CHEMBL3393029, “Preactivated oxazaphosphorines designed for isophosphoramide mustard delivery as bulk form or nanoassemblies: synthesis and proof of concept” (J Med Chem, 2015):

Legend:
Plasma [1] = test: Drug metabolism in mouse plasma assessed as 4-HO-IFO release measured after 0.5 hrs by HPLC-MS/MS method; assay type: ADME, cell-free
Summary of the method: (§1)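 Prodrugs, from acetonitrile stocks as bulk form or nano-assemblies, were incubated in mouse plasma at 37 °C for up to 24 h. 4-HO-IFO was trapped as its semicarbazone with semicarbazide (2 M in pH 7.4 buffer). It was quantified alongside the parent by isocratic C18 HPLC-ESI(+)-MS/MS with MRM, using hexamethyl phosphoramide as internal standard, over 50–5000 ng/mL. Results are given in ng/mL.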

Plasma [2] = test: Drug metabolism in mouse plasma assessed as 4-HO-IFO level measured after 2 hrs by HPLC-MS/MS method; assay type: ADME, cell-free; summary of the method: as §1
Plasma [3] = test: Drug metabolism in mouse plasma assessed as 4-HO-IFO level measured after 2 to 24 hrs by HPLC-MS/MS method; assay type: ADME, cell-free; summary of the method: as §1
KB = test: Cytotoxicity against human KB cells; assay type: functional, cell-based
Summary of the method: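 KB3.1 was one of 12 human lines tested with nano-assembly formulations. Cells were seeded, then exposed after 24 h to 0.1–200 µM in DMEM or RPMI with 10% FBS at 37 °C and 5% CO2 for 72 h. MTS was read at 490 nm after 2–5 h. Six replicates per concentration; IC50 relative to untreated cells.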

A673 [4] = test: Cytotoxicity against human A673 cells after 72 hrs by MTS assay; assay type: functional, cell-based; settings: A673, 72 h
Summary of the method: (§2)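 Human Ewing sarcoma A673 and rhabdomyosarcoma RMS-1 cells were grown in DMEM or RPMI with 10% FCS, penicillin and streptomycin at 37 °C under 5% CO2. […] MTS was then added for 2–5 h and absorbance read at 490 nm. Six replicates per concentration; IC50 versus untreated cells.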

[5] = Cytotoxicity against human RMS1 cells after 72 hrs by MTS assay; assay type: functional, cell-based; settings: RMS1, 72 h; summary of the method: as §2
Plasma [6] = test: Drug metabolism in mouse plasma assessed as 4-HO-IFO release measured after 2 hrs by HPLC-MS/MS method; assay type: ADME, cell-free; summary of the method: as §1
Plasma [7] = test: Drug metabolism in mouse plasma assessed as 4-HO-IFO level measured after 6 hrs by HPLC-MS/MS method; assay type: ADME, cell-free; summary of the method: as §1
Plasma [8] = test: Drug metabolism in mouse plasma assessed as 4-HO-IFO release measured after 4 hrs by HPLC-MS/MS method; assay type: ADME, cell-free; summary of the method: as §1
A673 [9] = test: Cytotoxicity against human A673 cells after 96 hrs by MTS assay; assay type: functional, cell-based; settings: A673, 96 h; summary of the method: as §2
[10] = Cytotoxicity against human RMS1 cells after 96 hrs by MTS assay; assay type: functional, cell-based; settings: RMS1, 96 h; summary of the method: as §2

SMILES	Drug metabolism (Plasma [2])	Stability (Plasma [3])	IC50 (A673 [4]) [µM]	IC50 [5] [µM]	also measured
CC(C)=CCC/C(C)=C/CC/C(C)=C/COC1CCOP(=O)(NCCCl)N1CCCl (mixture of isomers)	metabolite_detected	Stable			Drug metabolism (Plasma [1]): 700 ng/mL
CO[C@H]1CCOP(=O)(NCCCl)N1CCCl (some centres not stated)					IC50 (KB): 22 µM
COC1CCOP(=O)(NCCCl)N1CCCl (mixture of isomers)	metabolite_detected		1.5	3.8	Drug metabolism (Plasma [6]): 1250 ng/mL; Drug metabolism (Plasma [7]): metabolite_detected
CCCCCOC1CCOP(=O)(NCCCl)N1CCCl (mixture of isomers)			17.7	5.3	
CO[C@@H]1CCOP(=O)(NCCCl)N1CCCl (some centres not stated)					IC50 (KB): 20 µM
CC(C)=CCC/C(C)=C/COC1CCOP(=O)(NCCCl)N1CCCl (mixture of isomers)	metabolite_detected	Stable	25.3	9.3	Drug metabolism (Plasma [8]): 350 ng/mL
CC(C)CCCC(C)CCOC1CCOP(=O)(NCCCl)N1CCCl (configuration not stated)	metabolite_detected	Stable			IC50 (A673 [9]): 24.5 µM; IC50 [10]: 11.3 µM; Drug metabolism (Plasma [1]): 200 ng/mL
